In ChEMBL document CHEMBL4732249, “Design, synthesis and biological evaluation of 2-aminoquinazolin-4(3H)-one derivatives as potential SARS-CoV-2 and MERS-CoV treatments” (Bioorg Med Chem Lett, 2021):

Assays:
SARS-CoV-2 = test: Antiviral activity against SARS-CoV-2 infected in African green monkey Vero cells assessed as inhibition of viral infection by measuring nucleocapsid protein level by immunofluorescence microscopic analysis; format: functional, organism-based; conditions: Severe acute respiratory syndrome coronavirus 2, Vero
Vero = test: Cytotoxicity against African green monkey Vero cells assessed as reduction of cell viability by WST-1 assay; format: cell-based; conditions: chlorocebus sabaeus
[1] = Selective index, ratio of CC50 for African green monkey Vero cells to IC50 for SARS-CoV-2 infected in African green monkey Vero cells
[2] = test system: Middle East respiratory syndrome-related coronavirus; test: Antiviral activity against MERS-CoV infected in African green monkey Vero cells assessed as inhibition of viral infection by measuring reduction in spike protein level by immunofluorescence microscopic analysis; format: functional, organism-based
[3] = Selective index, ratio of CC50 for African green monkey Vero cells to IC50 for MERS-CoV infected in African green monkey Vero cells
[4] = Stability in mouse microsomes assessed as as parent compound remaining after 30 mins; format: ADME, Microsome; conditions: read-out: Stabilty
Method in brief: (§1)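 Liver microsomes from human, mouse and rat were used. The read-out is percent of parent compound remaining after 30 min incubation.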

[5] = Stability in rat microsomes assessed as as parent compound remaining after 30 mins; format: ADME, Microsome; conditions: read-out: Stabilty; method in brief: as §1
[6] = Stability in human microsomes assessed as as parent compound remaining after 30 mins; format: ADME, Microsome; conditions: read-out: Stabilty; method in brief: as §1
HFL1 = test: Cytotoxicity against human HFL-1 cells; format: cell-based
[7] = Cytotoxicity against CHO-K1 cells; format: cell-based, Cricetulus griseus; conditions: chinese hamster
[8] = Cytotoxicity against mouse NCTC clone 929 cells; format: cell-based
[9] = Cytotoxicity against mouse NIH3T3 cells; format: cell-based
hERG (KCNH2) = hERG (KCNH2) (Homo sapiens, UniProt Q12809); test: Inhibition of human ERG at 10 uM relative to control
[10] = Protein binding in rat plasma at 5 uM; format: ADME, cell-free
CYP1A2 = target: T1, CYP1A2 (Homo sapiens, UniProt P05177); test: Inhibition of CYP1A2 (unknown origin) at 10 uM relative to control; format: ADME
T1 sequence (P05177 whole entry): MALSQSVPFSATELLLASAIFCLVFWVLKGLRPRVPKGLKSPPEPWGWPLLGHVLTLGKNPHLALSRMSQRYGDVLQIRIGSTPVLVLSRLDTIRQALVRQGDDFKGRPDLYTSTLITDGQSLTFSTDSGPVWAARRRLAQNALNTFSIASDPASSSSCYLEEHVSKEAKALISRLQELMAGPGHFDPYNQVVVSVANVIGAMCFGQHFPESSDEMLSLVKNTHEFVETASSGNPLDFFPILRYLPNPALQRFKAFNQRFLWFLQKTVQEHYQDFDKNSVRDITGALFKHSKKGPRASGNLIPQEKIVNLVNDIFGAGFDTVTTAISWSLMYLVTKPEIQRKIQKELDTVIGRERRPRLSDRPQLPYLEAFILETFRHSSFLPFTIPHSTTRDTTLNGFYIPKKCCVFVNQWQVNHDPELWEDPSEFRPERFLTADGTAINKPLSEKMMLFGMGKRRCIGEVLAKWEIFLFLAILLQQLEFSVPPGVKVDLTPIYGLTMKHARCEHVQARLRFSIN

CYP2C9 = CYP2C9 (Homo sapiens, UniProt P11712); test: Inhibition of CYP2C9 (unknown origin) at 10 uM relative to control; format: ADME
CYP2C19 = CYP2C19 (Homo sapiens, UniProt P33261); test: Inhibition of CYP2C19 (unknown origin) at 10 uM relative to control; format: ADME
CYP2D6 = CYP2D6 (Homo sapiens, UniProt P10635); test: Inhibition of CYP2D6 (unknown origin) at 10 uM relative to control; format: ADME
CYP3A4 = CYP3A4 (Homo sapiens, UniProt P08684); test: Inhibition of CYP3A4 (unknown origin) at 10 uM relative to control; format: ADME
[11] = Tmax in rat at 10 mg/kg, po; format: ADME, organism-based; conditions: in vivo
Method in brief: (§2)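 Rats were dosed orally at 10 mg/kg. Values are the mean of experiments using three rats.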

[12] = Half life in rat at 10 mg/kg, po; format: ADME, organism-based; conditions: in vivo; method in brief: as §2
[13] = AUC in rat at 10 mg/kg, po; format: ADME, organism-based; design: dose 10 mg/kg; conditions: in vivo; method in brief: as §2
[14] = Oral bioavailability in rat at 10 mg/kg; format: ADME, organism-based; conditions: in vivo
Method in brief: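 Rats received oral dosing at 10 mg/kg alongside intravenous dosing at 2 mg/kg. Values are the mean of experiments using three rats.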

[15] = Half life in rat at 5 mg/kg, iv; format: ADME, organism-based; conditions: in vivo
[16] = AUC in rat at 5 mg/kg, iv; format: ADME, organism-based; design: dose 5 mg/kg; conditions: in vivo
[17] = Clearance in rat at 5 mg/kg, iv; format: ADME, organism-based; conditions: in vivo
[18] = Volume of distribution at steady state in rat at 5 mg/kg, iv; format: ADME, organism-based; conditions: in vivo, read-out: Vdss

Sequence of CYP2C19 (P33261 whole entry): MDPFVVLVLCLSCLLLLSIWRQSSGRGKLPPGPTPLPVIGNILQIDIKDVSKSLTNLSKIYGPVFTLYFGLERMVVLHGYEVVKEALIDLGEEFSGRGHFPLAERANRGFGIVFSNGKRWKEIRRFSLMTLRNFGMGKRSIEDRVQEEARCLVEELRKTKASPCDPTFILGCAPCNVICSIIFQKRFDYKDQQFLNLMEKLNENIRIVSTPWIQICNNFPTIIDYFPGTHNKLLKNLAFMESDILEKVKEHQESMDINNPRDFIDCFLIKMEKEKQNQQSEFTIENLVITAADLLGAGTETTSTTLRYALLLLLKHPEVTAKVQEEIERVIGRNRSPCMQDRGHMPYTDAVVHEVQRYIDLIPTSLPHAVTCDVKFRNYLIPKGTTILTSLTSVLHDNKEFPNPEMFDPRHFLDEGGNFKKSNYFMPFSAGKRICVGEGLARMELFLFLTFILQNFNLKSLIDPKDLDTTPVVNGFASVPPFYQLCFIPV
Sequence of CYP3A4 (P08684 whole entry): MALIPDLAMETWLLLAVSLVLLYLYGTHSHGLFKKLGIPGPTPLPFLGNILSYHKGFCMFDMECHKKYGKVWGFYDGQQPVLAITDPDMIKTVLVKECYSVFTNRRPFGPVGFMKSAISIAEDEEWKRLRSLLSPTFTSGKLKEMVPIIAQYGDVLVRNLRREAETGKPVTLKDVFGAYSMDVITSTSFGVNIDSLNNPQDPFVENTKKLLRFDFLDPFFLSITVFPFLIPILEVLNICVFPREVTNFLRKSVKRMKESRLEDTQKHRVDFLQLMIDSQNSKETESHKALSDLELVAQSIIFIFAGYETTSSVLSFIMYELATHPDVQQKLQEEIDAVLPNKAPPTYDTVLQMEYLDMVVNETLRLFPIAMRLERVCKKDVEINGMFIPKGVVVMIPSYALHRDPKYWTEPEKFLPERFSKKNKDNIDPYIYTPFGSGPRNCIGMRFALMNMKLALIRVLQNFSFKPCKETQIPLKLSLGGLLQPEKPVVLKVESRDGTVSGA
Sequence of CYP2C9 (P11712 whole entry): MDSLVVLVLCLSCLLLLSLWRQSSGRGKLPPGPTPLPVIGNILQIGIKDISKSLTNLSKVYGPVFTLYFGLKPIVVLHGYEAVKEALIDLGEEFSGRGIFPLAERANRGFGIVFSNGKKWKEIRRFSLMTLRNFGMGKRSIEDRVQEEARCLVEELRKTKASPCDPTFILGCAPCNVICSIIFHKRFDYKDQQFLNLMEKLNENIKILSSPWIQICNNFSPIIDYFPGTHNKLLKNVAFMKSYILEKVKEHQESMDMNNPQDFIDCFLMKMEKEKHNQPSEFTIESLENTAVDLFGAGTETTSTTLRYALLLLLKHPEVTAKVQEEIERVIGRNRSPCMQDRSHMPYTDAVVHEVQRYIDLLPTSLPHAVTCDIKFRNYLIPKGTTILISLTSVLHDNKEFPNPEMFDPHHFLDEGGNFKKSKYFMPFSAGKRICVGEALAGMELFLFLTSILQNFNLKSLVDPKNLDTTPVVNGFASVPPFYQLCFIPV
Sequence of CYP2D6 (P10635 whole entry): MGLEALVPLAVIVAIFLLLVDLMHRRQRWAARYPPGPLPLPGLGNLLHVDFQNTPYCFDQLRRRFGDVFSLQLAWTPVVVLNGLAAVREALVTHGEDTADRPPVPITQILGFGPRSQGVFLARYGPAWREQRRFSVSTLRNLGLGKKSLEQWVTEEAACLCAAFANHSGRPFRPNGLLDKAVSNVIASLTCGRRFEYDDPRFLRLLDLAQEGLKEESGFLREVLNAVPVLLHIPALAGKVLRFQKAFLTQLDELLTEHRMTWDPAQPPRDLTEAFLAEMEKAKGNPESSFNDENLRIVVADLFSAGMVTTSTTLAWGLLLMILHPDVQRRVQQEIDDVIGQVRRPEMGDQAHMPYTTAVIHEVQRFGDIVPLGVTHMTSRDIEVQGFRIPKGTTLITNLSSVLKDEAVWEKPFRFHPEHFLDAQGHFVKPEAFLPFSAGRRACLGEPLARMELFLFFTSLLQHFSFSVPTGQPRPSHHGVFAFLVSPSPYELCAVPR
Sequence of hERG (KCNH2) (Q12809 whole entry): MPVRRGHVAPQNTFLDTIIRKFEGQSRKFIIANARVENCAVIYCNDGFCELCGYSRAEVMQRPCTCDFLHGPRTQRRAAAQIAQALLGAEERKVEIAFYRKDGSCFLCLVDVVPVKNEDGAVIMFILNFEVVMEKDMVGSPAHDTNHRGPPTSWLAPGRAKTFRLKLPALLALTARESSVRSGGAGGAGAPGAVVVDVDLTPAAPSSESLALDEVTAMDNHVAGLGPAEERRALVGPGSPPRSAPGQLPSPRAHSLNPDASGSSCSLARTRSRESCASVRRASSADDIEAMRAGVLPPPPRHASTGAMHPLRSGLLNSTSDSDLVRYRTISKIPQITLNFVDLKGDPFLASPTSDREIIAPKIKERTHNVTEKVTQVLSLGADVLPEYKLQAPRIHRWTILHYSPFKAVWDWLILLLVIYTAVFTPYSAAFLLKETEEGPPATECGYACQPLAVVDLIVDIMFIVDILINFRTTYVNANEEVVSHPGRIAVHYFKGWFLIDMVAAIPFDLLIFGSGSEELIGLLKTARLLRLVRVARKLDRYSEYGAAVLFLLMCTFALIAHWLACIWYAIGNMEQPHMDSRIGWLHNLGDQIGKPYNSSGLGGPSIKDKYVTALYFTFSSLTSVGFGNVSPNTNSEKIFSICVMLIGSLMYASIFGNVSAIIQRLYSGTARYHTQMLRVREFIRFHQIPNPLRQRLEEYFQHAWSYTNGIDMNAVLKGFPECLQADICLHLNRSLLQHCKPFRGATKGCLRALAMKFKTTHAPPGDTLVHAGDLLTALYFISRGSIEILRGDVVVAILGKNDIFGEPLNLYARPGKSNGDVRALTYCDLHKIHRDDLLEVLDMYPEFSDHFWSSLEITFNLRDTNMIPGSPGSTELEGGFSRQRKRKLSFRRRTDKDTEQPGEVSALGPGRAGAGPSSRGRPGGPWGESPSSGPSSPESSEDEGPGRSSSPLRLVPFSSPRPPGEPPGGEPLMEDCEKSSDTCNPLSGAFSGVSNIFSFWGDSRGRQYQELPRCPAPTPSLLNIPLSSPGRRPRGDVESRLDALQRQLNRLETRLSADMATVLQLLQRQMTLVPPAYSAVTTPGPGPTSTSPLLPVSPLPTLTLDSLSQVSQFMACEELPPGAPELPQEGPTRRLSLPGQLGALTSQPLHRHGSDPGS

With `O=c1[nH]c(Nc2ccccc2F)nc2cc(Cl)ccc12` the IC50 (SARS-CoV-2) was greater than 25 µM, the CC50 (Vero) was greater than 25 µM and the “Ratio CC50/IC50” value [1] was 1.

In the case of `O=c1[nH]c(Nc2cccc(O)c2)nc2cc(Cl)ccc12`, the IC50 (SARS-CoV-2) is reported as greater than 25 µM, the CC50 (Vero) is reported as greater than 25 µM and the “Ratio CC50/IC50” value [1] is reported as 1.

With `Cc1cc(C)c2nc(Nc3cc(Cl)cc(Cl)c3)[nH]c(=O)c2c1` the IC50 (SARS-CoV-2) was greater than 25 µM, the CC50 (Vero) was greater than 25 µM and the “Ratio CC50/IC50” value [1] was 1.

In the case of `O=c1[nH]c(Nc2cc(Cl)cc(Cl)c2)nc2cc(O)ccc12`, the IC50 (SARS-CoV-2) is reported as greater than 25 µM, the CC50 (Vero) is reported as greater than 25 µM and the “Ratio CC50/IC50” value [1] is reported as 1.

With `Nc1ccc2c(=O)[nH]c(Nc3cc(Cl)cc(Cl)c3)nc2c1` the IC50 (SARS-CoV-2) was greater than 25 µM, the CC50 (Vero) was greater than 25 µM and the “Ratio CC50/IC50” value [1] was 1.

For `O=c1[nH]c(Nc2cc(F)cc(F)c2)nc2c(Cl)ccc(Cl)c12`, the IC50 (SARS-CoV-2) was 0.33 µM, the CC50 (Vero) was greater than 25 µM and the “Ratio CC50/IC50” value [1] was 76. For the same molecule, the IC50 [2] was 0.79 µM and the “Ratio CC50/IC50” value [3] was 31.

With `O=c1[nH]c(Nc2cccc(F)c2)nc2cc(Cl)ccc12` the IC50 (SARS-CoV-2) was 1.4 µM, the CC50 (Vero) was greater than 25 µM and the “Ratio CC50/IC50” value [1] was 18.

For `O=c1[nH]c(Nc2cc(Cl)cc(Cl)c2)nc2cccc(O)c12`, the IC50 (SARS-CoV-2) was 0.15 µM, the CC50 (Vero) was greater than 25 µM and the “Ratio CC50/IC50” value [1] was 168. The IC50 [2] was 1.02 µM, the remaining at 0.5 h [4] was 42% and the remaining at 0.5 h [5] was 54%. For the same molecule, the remaining at 0.5 h [6] was 55%, the CC50 (HFL1) was 9.6 µM and the CC50 [7] was 28 µM. It also gave a CC50 [8] of 27 µM, a CC50 [9] of 60 µM and an inhibition at 10 µM (hERG (KCNH2)) of 28%. For the same molecule, the PPB [10] was 97%, the inhibition at 10 µM (CYP1A2) was 65% and the inhibition at 10 µM (CYP2C9) was 34%. For the same molecule, the inhibition at 10 µM (CYP2C19) was 12%, the inhibition at 10 µM (CYP2D6) was 46% and the inhibition at 10 µM (CYP3A4) was 65%. The Tmax [11] was 1 h, the half-life [12] was 42 h and the AUC [13] was 1010 ng·h/mL. The bioavailability [14] was 7.8%, the half-life [15] was 9.2 h and the AUC [16] was 6500 ng·h/mL. The clearance [17] was 11.2 mL/min/kg, the Vd [18] was 6.8 L/kg and the “Ratio CC50/IC50” value [3] was 25.

For `O=c1[nH]c(Nc2cc(O)cc(O)c2)nc2cc(Cl)ccc12`, the IC50 (SARS-CoV-2) was greater than 25 µM, the CC50 (Vero) was greater than 25 µM and the “Ratio CC50/IC50” value [1] was 1.

In the case of `O=c1[nH]c(Nc2cc(Cl)cc(Cl)c2)nc2cc(N3CCOCC3)ccc12`, the IC50 (SARS-CoV-2) is reported as greater than 25 µM, the CC50 (Vero) is reported as greater than 25 µM and the “Ratio CC50/IC50” value [1] is reported as 1.

In the case of `O=c1[nH]c(N2CCCCC2)nc2cc(Cl)ccc12`, the IC50 (SARS-CoV-2) is reported as greater than 25 µM, the CC50 (Vero) is reported as greater than 25 µM and the “Ratio CC50/IC50” value [1] is reported as 1.

In the case of `O=c1[nH]c(Nc2cc(F)cc(F)c2)nc2cc(O)ccc12`, the IC50 (SARS-CoV-2) is reported as greater than 25 µM, the CC50 (Vero) is reported as greater than 25 µM and the “Ratio CC50/IC50” value [1] is reported as 1.

For `O=c1[nH]c(Nc2cccc(C(F)(F)F)c2)nc2cc(Cl)ccc12`, the IC50 (SARS-CoV-2) was 0.68 µM, the CC50 (Vero) was greater than 25 µM and the “Ratio CC50/IC50” value [1] was 37.

In the case of `COc1cccc2nc(Nc3cc(Cl)cc(Cl)c3)[nH]c(=O)c12`, the IC50 (SARS-CoV-2) is reported as greater than 25 µM, the CC50 (Vero) is reported as greater than 25 µM and the “Ratio CC50/IC50” value [1] is reported as 1.

For `O=c1[nH]c(Nc2cc(Cl)cc(Cl)c2)nc2c(Cl)ccc(Cl)c12`, the IC50 (SARS-CoV-2) was 0.35 µM, the CC50 (Vero) was greater than 25 µM and the “Ratio CC50/IC50” value [1] was 71. For the same molecule, the IC50 [2] was 0.62 µM and the “Ratio CC50/IC50” value [3] was 42.

In the case of `N#Cc1cccc(Nc2nc3cc(Cl)ccc3c(=O)[nH]2)c1`, the IC50 (SARS-CoV-2) is reported as 1.7 µM, the CC50 (Vero) is reported as greater than 25 µM and the “Ratio CC50/IC50” value [1] is reported as 15.

In the case of `COc1cccc(Nc2nc3cc(Cl)ccc3c(=O)[nH]2)c1`, the IC50 (SARS-CoV-2) is reported as 11 µM, the CC50 (Vero) is reported as greater than 25 µM and the “Ratio CC50/IC50” value [1] is reported as 2.3.

With `Nc1ccc2c(=O)[nH]c(Nc3cc(F)cc(F)c3)nc2c1` the IC50 (SARS-CoV-2) was greater than 25 µM, the CC50 (Vero) was greater than 25 µM and the “Ratio CC50/IC50” value [1] was 1.

For `O=c1[nH]c(Nc2cc(Cl)cc(Cl)c2)nc2c(Cl)c(Cl)ccc12`, the IC50 (SARS-CoV-2) was 0.24 µM, the CC50 (Vero) was greater than 25 µM and the “Ratio CC50/IC50” value [1] was 103. For the same molecule, the IC50 [2] was 0.88 µM and the “Ratio CC50/IC50” value [3] was 31.
